Laboratory results: ChEMBL document CHEMBL3792280, “Design and synthesis of novel quinoxaline derivatives as potential candidates for treatment of multidrug-resistant and latent tuberculosis” (Bioorg Med Chem Lett, 2016)
Converted amounts (≈) assume the structure as drawn.

Experiments:
Type in all cases: functional
[1] = Ratio of MIC for Mycobacterium tuberculosis H37Rv SRI 1345 to MIC for ofloxacin resistant Mycobacterium tuberculosis SRI 4000
Method in brief: (§1)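 MIC in µg/mL, retested on susceptible H37Rv (SRI 1345) in the same panel as single-drug-resistant strains: isoniazid-, rifampin- and ofloxacin-resistant. Percent inhibition recorded at the MIC concentration. Ratio taken as MIC H37Rv / MIC resistant strain.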

[2] = tested on: Mycobacterium tuberculosis; test: Antimicrobial activity against isoniazid resistant Mycobacterium tuberculosis SRI 1369 assessed as growth inhibition at MIC after 7 days; method in brief: as §1
[3] = Ratio of MIC for Mycobacterium tuberculosis H37Rv SRI 1345 to MIC for rifampicin resistant Mycobacterium tuberculosis SRI 1367; method in brief: as §1
[4] = tested on: Mycobacterium tuberculosis; test: Antimicrobial activity against isoniazid resistant Mycobacterium tuberculosis SRI 1369 after 7 days; conditions: SRI 1369, 168 h; method in brief: as §1
[5] = tested on: Mycobacterium tuberculosis; test: Antimicrobial activity against ofloxacin resistant Mycobacterium tuberculosis SRI 4000 after 7 days; conditions: SRI 4000, 168 h; method in brief: as §1
[6] = tested on: Mycobacterium tuberculosis; test: Antimicrobial activity against ofloxacin resistant Mycobacterium tuberculosis SRI 4000 assessed as growth inhibition at MIC after 7 days; method in brief: as §1
[7] = tested on: Mycobacterium tuberculosis; test: Antimicrobial activity against rifampicin resistant Mycobacterium tuberculosis SRI 1367 after 7 days; conditions: SRI 1367, 168 h; method in brief: as §1
[8] = tested on: Mycobacterium tuberculosis; test: Antimicrobial activity against rifampicin resistant Mycobacterium tuberculosis SRI 1367 assessed as growth inhibition at MIC after 7 days; method in brief: as §1
[9] = Ratio of MIC for Mycobacterium tuberculosis H37Rv SRI 1345 to MIC for isoniazid resistant Mycobacterium tuberculosis SRI 1369; method in brief: as §1

SMILES | Ratio [1] | growth inhibition (GI) [2] | Ratio [3] | MIC [4] | MIC [5] | growth inhibition (GI) [6] | MIC [7] | growth inhibition (GI) [8] | Ratio [9]
Cc1c(C(=O)/C=C/c2ccccc2)[n+]([O-])c2cc(Cl)ccc2[n+]1[O-] | 4 | 64% | 4 | 1 µg/mL (≈ 2.93 µM) | 0.5 µg/mL (≈ 1.47 µM) | 100% | 0.5 µg/mL (≈ 1.47 µM) | 51% | 2
O=C(c1ccco1)c1c(C(F)(F)F)[n+]([O-])c2cc(Cl)c(N3CCOCC3)cc2[n+]1[O-] | 8 | 78% | 4 | 0.5 µg/mL (≈ 1.13 µM) | 0.25 µg/mL (≈ 0.563 µM) | 76% | 0.5 µg/mL (≈ 1.13 µM) | 66% | 4
COC(=O)c1c(C(F)(F)F)[n+]([O-])c2ccc(N3CCN(c4ccc(F)cc4)CC3)cc2[n+]1[O-] | 8 | 51% | 8 | 0.19 µg/mL (≈ 0.407 µM) | 0.19 µg/mL (≈ 0.407 µM) | 81% | 0.19 µg/mL (≈ 0.407 µM) | 73% | 8
NNC(=O)c1ccncc1 [ISONIAZID] | – | – | – | – | – | – | 0.02 µg/mL (≈ 0.146 µM) | 55% | –
CC(=O)c1c(C(F)(F)F)[n+]([O-])c2cc(F)c(N3CCCCC3)cc2[n+]1[O-] | – | 57% | – | 0.25 µg/mL (≈ 0.67 µM) | 0.25 µg/mL (≈ 0.67 µM) | 84% | 0.25 µg/mL (≈ 0.67 µM) | 68% | –
CO[C@H]1/C=C/O[C@@]2(C)Oc3c(C)c(O)c4c(O)c(c(/C=N/N5CCN(C)CC5)c(O)c4c3C2=O)NC(=O)/C(C)=C\C=C\[C@H](C)[C@H](O)[C@@H](C)[C@@H](O)[C@@H](C)[C@H](OC(C)=O)[C@@H]1C [RIFAMPIN] | – | 72% | – | 0.05 µg/mL (≈ 0.0608 µM) | 0.195 µg/mL (≈ 0.237 µM) | 53% | – | – | –
CC(=O)c1c(C(F)(F)F)nc2cc(F)c(N3CCSCC3)cc2[n+]1[O-] | 4 | 89% | 2 | 0.75 µg/mL (≈ 2 µM) | 0.19 µg/mL (≈ 0.506 µM) | 62% | 0.38 µg/mL (≈ 1.01 µM) | 75% | 1
